Laboratory results taken from ChEMBL document CHEMBL4387756, “Discovery of DC_H31 as potential mutant IDH1 inhibitor through NADPH-based high throughput screening” (Bioorg Med Chem, 2019).
Calls of active or inactive are those of the source. The calls are words filed in the database; no cut-off is given here.

Experiments:
[1] = biological target: T1, Isocitrate dehydrogenase [NADP] cytoplasmic (Homo sapiens, UniProt O75874); assay: Inhibition of N-terminal 6-His-tagged wild type IDH1 (unknown origin) expressed in Escherichia coli BL21 cells using alpha-KG as substrate in presence of NADPH incubated for 40 mins by fluorescence assay
T1 sequence (O75874 whole entry): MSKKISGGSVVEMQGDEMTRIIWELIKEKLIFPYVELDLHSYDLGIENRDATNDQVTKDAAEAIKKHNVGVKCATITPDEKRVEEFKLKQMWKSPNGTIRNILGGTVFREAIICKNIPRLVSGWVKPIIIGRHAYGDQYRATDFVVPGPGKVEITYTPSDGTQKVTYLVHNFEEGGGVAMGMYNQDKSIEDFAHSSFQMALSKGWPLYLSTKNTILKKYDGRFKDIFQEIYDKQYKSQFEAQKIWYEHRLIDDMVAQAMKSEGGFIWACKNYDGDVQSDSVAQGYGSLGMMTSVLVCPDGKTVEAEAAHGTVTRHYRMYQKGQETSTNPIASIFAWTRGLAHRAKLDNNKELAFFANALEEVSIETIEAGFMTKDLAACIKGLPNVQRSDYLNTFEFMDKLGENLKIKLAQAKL

[2] = biological target: T2, Isocitrate dehydrogenase [NADP] cytoplasmic (Homo sapiens, UniProt O75874, R132H); assay: Inhibition of N-terminal 6-His-tagged IDH1 R132H mutant (unknown origin) expressed in Escherichia coli BL21 cells using alpha-KG as substrate in presence of NADPH incubated for 40 mins by fluorescence assay
T2 sequence (O75874 2-414 R132H limits assumed): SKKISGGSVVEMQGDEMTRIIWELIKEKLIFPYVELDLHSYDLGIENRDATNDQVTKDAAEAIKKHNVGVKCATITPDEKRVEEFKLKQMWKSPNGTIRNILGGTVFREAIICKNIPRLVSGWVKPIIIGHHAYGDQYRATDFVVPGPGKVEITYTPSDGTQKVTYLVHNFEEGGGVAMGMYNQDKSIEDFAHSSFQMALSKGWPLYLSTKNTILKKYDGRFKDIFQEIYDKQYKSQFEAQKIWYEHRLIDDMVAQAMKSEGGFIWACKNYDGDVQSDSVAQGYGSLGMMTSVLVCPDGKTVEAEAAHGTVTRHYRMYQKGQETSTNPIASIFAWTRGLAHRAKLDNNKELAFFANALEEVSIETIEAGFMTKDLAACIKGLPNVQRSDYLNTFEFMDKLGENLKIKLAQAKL
Outline: (§1)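 His-tagged-free description: E. coli BL21 expressed, affinity-purified enzyme, 100 nmol/L R132H or 20 nmol/L R132C. Remaining NADPH was read by fluorescence (ex 355/em 460 nm). Dose-response started at 50 µmol/L, seven dilution steps. IC50 is the mean of three determinations.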

[3] = biological target: T3, Isocitrate dehydrogenase [NADP] cytoplasmic (Homo sapiens, UniProt O75874, R132C); assay: Inhibition of N-terminal 6-His-tagged IDH1 R132C mutant (unknown origin) expressed in Escherichia coli BL21 cells using alpha-KG as substrate in presence of NADPH incubated for 40 mins by fluorescence assay; outline: as §1
T3 sequence (O75874 2-414 R132C limits assumed): as the sequence (O75874 2-414 R132H limits assumed) above, with H131C counted along it

[4] = tested on: Isocitrate dehydrogenase [NADP] cytoplasmic (Homo sapiens), O75874 [R132C]; assay: Inhibition of IDH1 R132C mutant in human HT1080 cells assessed as induction of differentiation by measuring increase in GFAP mRNA expression at 1 umol/L after 6 days by qRT-PCR analysis; format: cell-based
Isocitrate dehydrogenase [NADP] cytoplasmic (Homo sapiens), O75874 [R132C], sequence (O75874 whole entry R132C): as the sequence (O75874 whole entry) above, with R132C counted along it
Outline: (§2)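 HT1080 cells in 6-well plates were exposed to 1 µmol/L compound or DMSO for 6 days. RNA was extracted with Trizol, reverse transcribed, and SOX2 and GFAP expression measured by SYBR Green real-time PCR. Values are mean ±SD of three replicates.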

[5] = biological target: T3, Isocitrate dehydrogenase [NADP] cytoplasmic; assay: Binding affinity to N-terminal 6-His-tagged IDH1 R132C mutant (unknown origin) expressed in BL21 cells assessed as equilibrium dissociation constant by SPR assay
Outline: (§3)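 Assay ran on a Biacore T200 at 25 °C in HBS (10 mmol/L HEPES pH 7.4, 150 mmol/L NaCl, 0.1% DMSO). Bacterially expressed, affinity-purified protein was diluted in 10 mmol/L sodium acetate and amine-coupled to a CM5 chip. Analyte ranged 25–0.78 µmol/L for R132H/C and 50–1.56 µmol/L for WT, flowed at 30 µL/min. Association 120 s, dissociation 150 s. KD from a steady-state model.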

[6] = biological target: T1, Isocitrate dehydrogenase [NADP] cytoplasmic; assay: Binding affinity to N-terminal 6-His-tagged wild type IDH1 (unknown origin) expressed in BL21 cells assessed as equilibrium dissociation constant by SPR assay; outline: as §3
[7] = Selectivity ratio of IC50 for human HT1080 cells to IC50 for human U87MG cells; format: functional
[8] = tested on: U-87 MG; assay: Antiproliferation activity against human U87MG cells assessed as reduction in cell viability after 72 hrs by Cell Titer-Glo luminescent assay; format: functional, cell-based, U-87MG ATCC
Outline: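 HT1080 (endogenous IDH1-R132C) and U-87 MG cells kept in DMEM with 10% FBS and 1% penicillin/streptomycin at 37 °C, 5% CO2. Cells were seeded in 96-well plates and, after attachment, exposed to a concentration range for 72 h in triplicate with matched DMSO control. Viable fraction was read by CellTiter-Glo luminescence. IC50 came from a nonlinear curve fit.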

[9] = tested on: HT-1080; assay: Antiproliferation activity against human HT1080 cells assessed as reduction in cell viability after 72 hrs by Cell Titer-Glo luminescent assay; conditions: HT-1080, 72 h
[10] = biological target: T2, Isocitrate dehydrogenase [NADP] cytoplasmic; assay: Binding affinity to N-terminal 6-His-tagged IDH1 R132H mutant (unknown origin) expressed in BL21 cells assessed as equilibrium dissociation constant by SPR assay; outline: as §3
[11] = tested on: Isocitrate dehydrogenase [NADP] cytoplasmic (Homo sapiens), O75874 [R132C]; assay: Inhibition of IDH1 R132C mutant in human HT1080 cells assessed as induction of differentiation by measuring increase in GFAP protein expression after at 0.125 to 1 umol/L 6 days by Western blot analysis; format: cell-based
Outline: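 HT1080 cells in 6-well plates received indicated concentrations or DMSO for 6 days after attachment. BCA-quantified lysates were resolved on 12% SDS-PAGE and transferred to nitrocellulose. Membranes were blocked in 5% milk, probed overnight at 4 °C with anti-GFAP and anti-GAPDH, then with HRP secondary for 2 h, and detected by ECL.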

[12] = tested on: Isocitrate dehydrogenase [NADP] cytoplasmic (Homo sapiens), O75874 [R132C]; assay: Inhibition of IDH1 R132C mutant in human HT1080 cells assessed as induction of differentiation by measuring decrease in SOX2 mRNA expression at 1 umol/L after 6 days by qRT-PCR analysis; format: cell-based; outline: as §2

Row | Compound | IC50 [1] [µM] | IC50 [2] [µM] | IC50 [3] [µM] | further results
1 | CC(C)(C)c1cc(C(c2ccccn2)N2CCN(C3CCCCC3)CC2)cc(C(C)(C)C)c1O (stereo not drawn) | > 50 | > 50 | > 50 | –
2 | CC(C)(C)c1cc(C(SC2CCCCC2)c2ccccn2)cc(C(C)(C)C)c1O (stereo not drawn) | > 50 | > 50 | > 50 | –
3 | CC(C)(C)c1cc(C(c2ccccn2)N2CCOCC2)cc(C(C)(C)C)c1 (stereo not drawn) | > 50 | > 50 | > 50 | –
4 | CC(C)(C)c1cc(C(c2ccccn2)N2CCN(C(C)(C)C)CC2)cc(C(C)(C)C)c1O (stereo not drawn) | 8.5 | > 50 | 9 | –
5 | CC(C)(C)c1cc(C(OC2CCCCC2)c2ccccn2)cc(C(C)(C)C)c1O (stereo not drawn) | > 50 | > 50 | > 50 | –
6 | CCCCN1CCN(C(c2cc(C(C)(C)C)c(O)c(C(C)(C)C)c2)c2ccccn2)CC1 (stereo not drawn) | 12.8 | > 50 | 9 | –
7 | Cc1cccc(C(c2cc(C(C)(C)C)c(O)c(C(C)(C)C)c2)N2CCOCC2)n1 (stereo not drawn) | > 50 | > 50 | > 50 | –
8 | CC(C)(C)c1cc(C(c2cccc(F)c2)N2CCOCC2)cc(C(C)(C)C)c1O (stereo not drawn) | > 50 | > 50 | > 50 | –
9 | CN1CCN(C(c2cc(C(C)(C)C)cc(C(C)(C)C)c2)c2ccccn2)CC1 (stereo not drawn) | > 50 | > 50 | > 50 | –
10 | CC(C)(C)c1cc(C(c2ccccn2)N2CCN(c3ccccc3)CC2)cc(C(C)(C)C)c1O (stereo not drawn) | > 50 | > 50 | > 50 | –
11 | CC(C)(C)c1cc(C(c2ccccn2)N2CCN(CC3CC3)CC2)cc(C(C)(C)C)c1O (stereo not drawn) | 31 | > 50 | 18 | –

Now those with a lower IC50 [2], led by results:

Row | IC50 [1] [µM] | IC50 [2] [µM] | IC50 [3] [µM] | Compound | further results
12 | 43.7 | 0.41 | 2.7 | CC(C)(C)c1cc(C(c2ccccn2)N2CCOCC2)cc(C(C)(C)C)c1O (stereo not drawn) | inhibition [4]: Active; Kd [5]: 0.72 µM; Kd [6]: > 50 µM; Ratio IC50 [7]: 10; IC50 [8]: 48.7 µM; IC50 [9]: 5 µM; Kd [10]: 3.8 µM; inhibition [11]: Active; inhibition [12]: Active
13 | 50 | 3 | 4.9 | CN1CCN(C(c2cc(C(C)(C)C)c(O)c(C(C)(C)C)c2)c2ccccn2)CC1 (stereo not drawn) | –
14 | 3 | 4.76 | 7 | CC(C)N1CCN(C(c2cc(C(C)(C)C)c(O)c(C(C)(C)C)c2)c2ccccn2)CC1 (stereo not drawn) | –
15 | 0.8 | 20 | 4.7 | Cc1cccnc1C(c1cc(C(C)(C)C)c(O)c(C(C)(C)C)c1)N1CCOCC1 (stereo not drawn) | –
16 | – | 0.082 | – | Cc1ccccc1C(C(=O)NC1CCCCC1)N(C(=O)Cn1ccnc1C)c1cccc(F)c1 (stereo not drawn) | –
17 | 6.4 | 12 | 4.8 | CCN1CCN(C(c2cc(C(C)(C)C)c(O)c(C(C)(C)C)c2)c2ccccn2)CC1 (stereo not drawn) | –
